High-throughput results: PubChem, Johns Hopkins Ion Channel Center
An excerpt weighted towards active compounds, which were near 3.5% of everything screened.
RGS4 act: RGS4 potentiators or activators, primary screen, cell-based, HEK293 M3R inducible RGS4, calcium flux | B-score at 10 µM | 0.92% of 310,000 active | carbachol calcium flux Fluo4; active compounds read low;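 active = B-score of the integrated calcium signal more than 4 SD below the library mean, with starting fluorescence not abnormally high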;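 also: negative B-score means reduced calcium response which marks RGS4 activation or potentiation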
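test system = M3R-expressing HEK293 line, RGS4 induced by doxycycline | probe or stimulus = carbachol at ECmax as muscarinic agonist stimulus | timing = dye loading 30 min 37 °C, buffer rest 30 min RT | signal = calcium dye Fluo4 fluorescence | evaluation = B score from integrated fluorescence ratio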
MrgX1 PAM: positive allosteric modulators of MrgX1, primary screen, HEK293 cells, Fluo-4 calcium flux; FDSS; active compounds read high; 0.63% of 310,000 active; AID 588675, 2011; B-score at 10 µM; Mas-related G-protein coupled receptor member X1 (Homo sapiens), Q96LB2;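 active = plate-corrected calcium response at least 3 library SD above typical, normal starting fluorescence, not activating the receptor alone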;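 also: compound read alongside a low EC10 to EC30 dose of BAM8-22 agonist; peak minus trough fluorescence over baseline measured at the second addition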
Target sequence (Q96LB2 whole entry, looked up): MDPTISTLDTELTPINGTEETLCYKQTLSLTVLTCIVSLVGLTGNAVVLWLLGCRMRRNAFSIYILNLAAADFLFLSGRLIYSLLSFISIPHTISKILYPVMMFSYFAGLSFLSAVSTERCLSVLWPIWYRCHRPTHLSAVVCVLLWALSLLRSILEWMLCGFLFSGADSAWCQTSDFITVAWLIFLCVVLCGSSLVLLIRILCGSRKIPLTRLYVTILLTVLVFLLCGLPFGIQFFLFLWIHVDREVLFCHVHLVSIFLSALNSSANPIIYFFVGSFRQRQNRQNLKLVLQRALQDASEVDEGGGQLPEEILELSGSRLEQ
RGS4 block: RGS4 inhibitors, primary screen, cell-based, HEK293 M3R inducible RGS4, calcium flux | Regulator of G-protein signaling 4 (Homo sapiens), P49798 | 0.45% of 310,000 active | Fluo-4 calcium flux; active compounds read high; triggered by carbachol at its EC20 | B-score at 10 µM;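 active = B-score, a plate-corrected calcium signal, over three deviations above library mean, with baseline fluorescence within five deviations of library mean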;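 also: RGS4 expression induced by doxycycline in cells with stable M3 receptor; B-score is computed from the integrated fluorescence ratio over baseline after carbachol; higher B-score means a larger calcium signal and so more RGS4 inhibition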
MrgX1 antagonist: antagonists of human MrgX1 receptor, primary screen, HEK293 cells, Fluo-4 calcium flux; Mas-related G-protein coupled receptor member X1 (Homo sapiens), Q96LB2; BAM8-22 antagonism; active compounds read low; B-score at 10 µM; 1.3% of 310,000 active; AID 588676, 2011;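 active = calcium-response B-score plate-corrected more than 3 library SD below zero, starting fluorescence within 5 deviations, no agonist response on first addition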;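 also: peak minus trough fluorescence over baseline after final BAM8-22 challenge near maximal dose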
MrgX1 ag: agonists of human MrgX1 receptor, primary screen, HEK293 cells, Fluo-4 calcium flux; Mas-related G-protein coupled receptor member X1 (Homo sapiens), Q96LB2; 0.44% of 310,000 active; Fluo-4 calcium fluorescence, agonist mode; active compounds read high; B-score at 10 µM;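 active = calcium response B-score plate-corrected fluorescence ratio at least 3 library SD, with starting fluorescence B-score inside 5 SD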
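Material – MrgX1-expressing HEK293 cells · Input – 15,000 cells seeded per well · Dosing – compound as first of three additions · Times – overnight seeding, then 1 h dark dye loading · Measured by – kinetic Fluo-4 NW fluorescence of intracellular calcium · Read-out – B-scored fluorescence response ratio · Benchmarks – positive and negative control wells on each plate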
Each line names hits and unclear results; the compound was inactive in the other large screens.

Cc1nn(C)cc1C(C(=O)NC1CCCCC1)N(C(=O)Cc1cccs1)c1ccc(C(C)C)cc1 (centres undefined)	MrgX1 ag 27
Cc1cccc(NC(=S)NC(=O)/C=C/c2ccco2)c1	MrgX1 PAM 9.09
NC(=O)Cn1nc([N+](=O)[O-])nc1Oc1ccccc1F	none
COCCNc1nc2c(c(=O)[nH]c(=O)n2C)n1CCCc1ccccc1	none
CCOC1=C/C(=C/c2c(N)n3oc(C)cc3nc2=O)C=CC1=O	MrgX1 PAM 8.6
Cc1cccc(NC(=O)CSc2nc3ccccc3o2)c1	none
COc1ccc(/C=C(/C#N)C(=O)Nc2ccccc2C)cc1C(=O)O	none
Cc1cc(/C=c2\sc3nc4ccccc4n3c2=O)c(C)n1-c1ccc(C(=O)O)cc1	RGS4 act -7.3 (no result: MrgX1 PAM, MrgX1 antagonist, MrgX1 ag)
COc1ccc(C(C[N+](=O)[O-])c2c(C)cc3ccccn23)cc1 (centres undefined)	none
O=C(N/N=C/c1sc2ccccc2c1O)c1cccc2ccccc12	MrgX1 antagonist -4.8
CCCOc1ccc(C(C(=O)OCCN(CC)CC)c2ccccc2)cc1 (centres undefined)	RGS4 act -7.4, MrgX1 antagonist -4.6
COc1ccc(C2=NN(c3nc(C(=O)O)cs3)C(O)(C(F)(F)F)C2)c(OC)c1 (centres undefined)	MrgX1 antagonist -6.5
CC(=O)Nc1ccc(S(=O)(=O)NCC(=O)OCc2ccccc2)cc1	none
Cc1cc(C(=O)N2CCc3ccccc3C2)on1	none
CC1(c2ccc(OC(F)F)cc2)NC(=O)N(CC(=O)Nc2cccc(F)c2)C1=O (centres undefined)	MrgX1 antagonist -6.2
COC(=O)CC1=C(C(=O)OC)C(c2cccc(OCC(N)=O)c2)C(C#N)=C(N)O1 (centres undefined)	MrgX1 ag 34
CCCC(O)(CCN1CCOCC1)c1ccc(Cl)cc1 (centres undefined)	none
Oc1ccccc1-c1cc(C(F)(F)C(F)F)[nH]n1	none
Cc1ccc(/C=C2\Oc3c(ccc(O)c3CN3CCN(C)CC3)C2=O)cc1	RGS4 act -9.6
CC1=C(c2ccccc2)C(=S)NC(C)(C)C1	none
Cc1ccc(-c2cc(C(=O)Nc3ccccc3C)c3ccccc3n2)o1	MrgX1 antagonist -4.8
CN(C)c1ccc(C(C(=O)NC2CCCC2)N(Cc2cccnc2)C(=O)c2snc(C(N)=O)c2N)cc1 (centres undefined)	MrgX1 antagonist -6.4
CCCCn1c(-c2ccc([N+](=O)[O-])cc2)n[nH]c1=S	RGS4 act -10
CCCNc1nc(C)cc(-c2cc(-c3ccc(Cl)cc3)on2)n1	none
COc1ccc(C(=O)N/N=C/c2sc3ccccc3c2O)cc1	MrgX1 ag 39
COc1cc(C#N)c(NC(=O)CN2CCC(C(N)=O)CC2)cc1OC	none
CN(CCC#N)C(=O)COC(=O)/C=C/c1ccc2c(c1)OCO2	MrgX1 antagonist -6
Cc1ccoc1C(=O)NCCNc1ccc(Cl)cc1[N+](=O)[O-]	MrgX1 antagonist -5.1
Cc1ccccc1C(=O)c1ccc2c(c1)n(C)c(=O)n2C	none
CCc1ccccc1NC(=O)CCc1nc(-c2cccs2)no1	none
Brc1ccc(-c2csc(Nc3nc(-c4ccc(Br)cc4)cs3)n2)cc1	MrgX1 antagonist -4.5
Cc1ccc(/C(O)=C2/C(=O)C(=O)N(c3ccccn3)C2c2ccc([N+](=O)[O-])cc2)cc1 (centres undefined)	MrgX1 antagonist -4.8
N#CC1=C(N)SC(N)=C(C#N)C1Cc1ccccc1	none
COc1ccc(CC(=O)NC(C)(C)C)cc1S(=O)(=O)N1CCOCC1	none
COCCCNCC(O)C(F)(F)F (centres undefined)	none
CC(CNc1nc2ccccc2n2cnnc12)c1ccccc1 (centres undefined)	none
Nn1c(-c2cccs2)nc2sc3c(c2c1=O)CCCC3	none
